From ChEMBL document CHEMBL4431364, “Discovery and synthetic optimization of a novel scaffold for hydrophobic tunnel-targeted autotaxin inhibition” (Bioorg Med Chem, 2016) come the findings set out here.

In general, inhibition refers to the drop in the measured response relative to a control, in per cent. A word on the IC50: it is the midpoint of a concentration-inhibition curve.

Assay [1] concerns the target T1, Autotaxin (Homo sapiens, UniProt Q13822). In words: Inhibition of C-terminal FLAG tagged human recombinant ATX expressed in insect sf9 cells at 10 uM using FS-3 as substrate measured every 2 mins for 60 mins by FRET assay. The gist of the method: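 10 μM compound with 10 nM human FLAG-fusion ATX in pH 8.0 Tris buffer (30 μM BSA, 1 mM CaCl2, 1 mM MgCl2, 5 mM KCl, 140 mM NaCl) and 1 μM FS-3. Fluorescence at ex 485/em 520 nm read every 2 min for 60 min at 37 °C. Normalized to no-ATX (0%) and ATX without compound (100%). Triplicate.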

The target in assay [2] is T1, Autotaxin. Put plainly: Inhibition of C-terminal FLAG tagged human recombinant ATX expressed in insect sf9 cells at 10 uM using pNP-TMP as substrate measured every 2 mins for 60 mins by absorbance.
For assay [3], the target named is T1, Autotaxin. In words: Inhibition of C-terminal FLAG tagged human recombinant ATX expressed in insect sf9 cells using FS-3 as substrate measured every 2 mins for 60 mins by FRET assay. The procedure, abridged:
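Dose response over 0.03 to 30 μM compound, 10 nM human FLAG-fusion ATX, 1 μM FS-3 in pH 8.0 Tris/BSA assay buffer. Fluorescence at 485/520 nm every 2 min for 60 min at 37 °C, normalized to no-ATX and no-compound controls. IC50 by non-linear regression. Triplicate.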

Consider `O=C(COc1ccccc1Cl)N1CCN(c2ccccc2[N+](=O)[O-])CC1`, for which the inhibition amounted to 47.1% at Autotaxin [1] and 18.7% at Autotaxin [2].
For `O=C(O)c1ccc(N2CCN(C(=O)COc3ccccc3Cl)CC2)cc1`, in that order: 27.6% and 7.3%.
With `O=C(O)c1cccc(N2CCN(C(=O)COc3ccc(C(F)(F)F)cc3)CC2)c1`, the results for the inhibition on Autotaxin [1] and on Autotaxin [2] were 65% and 31.6%, respectively. At Autotaxin [3], the concentration for half-maximal inhibition (IC50) came out at 7.5 µM.
`O=C(O)c1ccc(N2CCN(C(=O)COc3cccc(Cl)c3)CC2)cc1`: the figures for the inhibition at Autotaxin [1] and at Autotaxin [2] were 56% and 6.8%, respectively. Moreover, the half-inhibitory concentration (IC50) on Autotaxin [3] was found to be 6.5 µM.
Taken in the same sequence, the figures for `O=C(O)c1ccc(N2CCN(C(=O)COc3ccc(Cl)cc3)CC2)cc1` were 50.8%, 19.6% and 4.1 µM.
Consider `O=C(COc1ccccc1C(F)(F)F)N1CCN(c2ccccc2[N+](=O)[O-])CC1`, for which the values for the inhibition at Autotaxin [1] and on Autotaxin [2] were 50% and 38.2%, respectively. Besides, the IC50 on Autotaxin [3] amounted to 11.4 µM.
On to `O=C(O)c1ccccc1N1CCN(C(=O)COc2ccc(Cl)cc2)CC1`, for which the inhibition at Autotaxin [1] stood at 74.5%; at Autotaxin [2], 32.1%. In addition, at Autotaxin [3], the 50% inhibitory concentration (IC50) amounted to 6 µM.
Consider `O=C(COc1cccc(F)c1)N1CCN(c2cccc([N+](=O)[O-])c2)CC1`, for which the inhibition was 59.8% on Autotaxin [1] and 13.3% on Autotaxin [2]. In addition, the half-maximal inhibitory concentration (IC50) at Autotaxin [3] amounted to 6.2 µM.
As for `O=C(COc1cccc(C(F)(F)F)c1)N1CCN(c2ccccc2[N+](=O)[O-])CC1`, the figures for the inhibition on Autotaxin [1] and at Autotaxin [2] were 49.2% and 35.4%, respectively.
As for `O=C(O)c1ccccc1N1CCN(C(=O)COc2cccc(C(F)(F)F)c2)CC1`, the results for the inhibition on Autotaxin [1] and on Autotaxin [2] were 41.3% and -3.5%, respectively.
With `O=C(COc1ccccc1C(F)(F)F)N1CCN(c2ccc([N+](=O)[O-])cc2)CC1`, the inhibition at Autotaxin [1] is 54.6%; on Autotaxin [2] it was -3.7%. Also, the 50% inhibitory concentration (IC50) on Autotaxin [3] amounted to 9.2 µM.
In the case of `O=C(O)c1ccccc1N1CCN(C(=O)COc2cccc(Cl)c2)CC1`, the results for the inhibition at Autotaxin [1] and on Autotaxin [2] were 24.4% and -3.3%, respectively.
Consider `O=C(COc1ccc(F)cc1)N1CCN(c2ccccc2[N+](=O)[O-])CC1`, for which the inhibition at Autotaxin [1] is 42.4%; on Autotaxin [2], 19.9%.
For `O=C(COc1ccccc1F)N1CCN(c2ccccc2[N+](=O)[O-])CC1`, the inhibition on Autotaxin [1] was 25.6%; at Autotaxin [2] it was -1.8%.
With `O=C(COc1cccc(F)c1)N1CCN(c2ccccc2[N+](=O)[O-])CC1`, the inhibition at Autotaxin [1] was 39.5%; on Autotaxin [2] it was 18.2%.
As to `O=C(COc1ccc(C(F)(F)F)cc1)N1CCN(c2ccc([N+](=O)[O-])cc2)CC1`, the inhibition at Autotaxin [1] turned out to be 50.2%; on Autotaxin [2], 26.6%. Moreover, at Autotaxin [3], the IC50 came out at 8.1 µM.
Take `O=C(COc1cccc(Cl)c1)N1CCN(c2ccccc2[N+](=O)[O-])CC1`: the inhibition is 42.7% on Autotaxin [1] and 24.9% on Autotaxin [2].
With `O=C(COc1cccc(Cl)c1)N1CCN(c2cccc([N+](=O)[O-])c2)CC1`, the inhibition at Autotaxin [1] came out at 62.4%; at Autotaxin [2], 17.1%. Further, the concentration for half-maximal inhibition (IC50) at Autotaxin [3] worked out at 5.8 µM.
For the compound `O=C(O)c1cccc(N2CCN(C(=O)COc3ccccc3Cl)CC2)c1`, the inhibition on Autotaxin [1] was found to be 42%; on Autotaxin [2], 11.5%.
Regarding `O=C(COc1cccc(C(F)(F)F)c1)N1CCN(c2cccc([N+](=O)[O-])c2)CC1`, the values for the inhibition on Autotaxin [1] and on Autotaxin [2] were 61.9% and 14.3%, respectively. Also, the IC50 on Autotaxin [3] was determined as 4.6 µM.
Turning to `O=C(O)c1ccccc1N1CCN(C(=O)COc2ccccc2F)CC1`, the inhibition at Autotaxin [1] was -7.6%; at Autotaxin [2] it was -5.7%.
On to `O=C(O)c1cccc(N2CCN(C(=O)COc3ccccc3F)CC2)c1`, for which the inhibition on Autotaxin [1] was 10.8%; on Autotaxin [2] it was 10.9%.
As to `O=C(COc1cccc(Cl)c1)N1CCN(c2ccc([N+](=O)[O-])cc2)CC1`, the inhibition at Autotaxin [1] was 70.6%; at Autotaxin [2] it was 15.6%. For the same compound, on Autotaxin [3], the IC50 was determined as 4.6 µM.
In the case of `O=C(COc1ccccc1Cl)N1CCN(c2cccc([N+](=O)[O-])c2)CC1`, the inhibition at Autotaxin [1] came out at 41.9%; on Autotaxin [2] it was 4.9%.
`O=C(COc1ccc(F)cc1)N1CCN(c2cccc([N+](=O)[O-])c2)CC1`: the inhibition on Autotaxin [1] was determined as 48.1%; on Autotaxin [2], 8.9%.
With `O=C(O)c1ccccc1N1CCN(C(=O)COc2cccc(F)c2)CC1`, the inhibition on Autotaxin [1] was -5.5%; on Autotaxin [2], -4.8%.
In the case of `O=C(O)c1ccccc1N1CCN(C(=O)COc2ccc(Cl)cc2Cl)CC1`, the inhibition on Autotaxin [1] is 27.6%; on Autotaxin [2], -7.9%.
As for `O=C(COc1ccccc1C(F)(F)F)N1CCN(c2cccc([N+](=O)[O-])c2)CC1`, the figures for the inhibition at Autotaxin [1] and on Autotaxin [2] were 56.4% and 7.7%, respectively. In addition, the IC50 on Autotaxin [3] was 6.7 µM.
Consider `COc1ccc2c(c1)C(NCc1cc(OC)c(OC)cc1N)CCO2` (stereo not given), for which the inhibition at Autotaxin [1] came out at 48%; at Autotaxin [2], 7.5%. For the same compound, the IC50 on Autotaxin [3] worked out at 6.6 µM.
As to `O=C(O)c1cccc(N2CCN(C(=O)COc3ccc(F)cc3)CC2)c1`, the results for the inhibition on Autotaxin [1] and on Autotaxin [2] were 58.1% and 41.1%, respectively. Moreover, the half-maximal inhibitory concentration (IC50) at Autotaxin [3] is 4.6 µM.
Taken in the same sequence, the figures for `O=C(COc1ccc(Cl)cc1)N1CCN(c2cccc([N+](=O)[O-])c2)CC1` were 62.6%, 23.8% and 5.4 µM.
Turning to `O=C(O)c1cccc(N2CCN(C(=O)COc3ccccc3C(F)(F)F)CC2)c1`, the inhibition on Autotaxin [1] worked out at 51.5%; on Autotaxin [2] it was 23.7%. Besides, at Autotaxin [3], the half-maximal inhibitory concentration (IC50) amounted to 8.1 µM.
As to `O=C(O)c1ccc(N2CCN(C(=O)COc3cc(Cl)cc(Cl)c3)CC2)cc1`, the inhibition at Autotaxin [1] was 46.7%; on Autotaxin [2] it was 27.8%.
Regarding `O=C(O)c1ccccc1N1CCN(C(=O)COc2ccccc2C(F)(F)F)CC1`, the inhibition is 17.3% on Autotaxin [1] and 4.6% at Autotaxin [2].
Consider `O=C(O)c1ccc(N2CCN(C(=O)COc3ccc(F)cc3)CC2)cc1`, for which the inhibition is 0.9% on Autotaxin [1] and -6.5% on Autotaxin [2].
Regarding `O=C(COc1ccc(Cl)cc1Cl)N1CCN(c2ccccc2[N+](=O)[O-])CC1`, the figures for the inhibition at Autotaxin [1] and at Autotaxin [2] were 69.8% and 37.1%, respectively. In addition, the IC50 at Autotaxin [3] was 4.1 µM.
`O=C(COc1cccc(F)c1)N1CCN(c2ccc([N+](=O)[O-])cc2)CC1`: at Autotaxin [1], the inhibition amounted to 63%. At Autotaxin [3], the IC50 came out at 6.6 µM.
As to `O=C(O)c1ccc(N2CCN(C(=O)COc3ccc(Cl)cc3Cl)CC2)cc1`, the inhibition at Autotaxin [1] was 23.9%; at Autotaxin [2], 9.7%.
`O=C(O)c1ccc(N2CCN(C(=O)COc3ccc(C(F)(F)F)cc3)CC2)cc1`: the inhibition at Autotaxin [1] worked out at 46%; on Autotaxin [2], 7.9%.
On to `O=C(COc1ccc(C(F)(F)F)cc1)N1CCN(c2cccc([N+](=O)[O-])c2)CC1`, for which the values for the inhibition on Autotaxin [1] and at Autotaxin [2] were 60.4% and 30.3%, respectively. The concentration for half-maximal inhibition (IC50) at Autotaxin [3] came to 4.2 µM.
As for `O=C(COc1ccc(Cl)cc1)N1CCN(c2ccccc2[N+](=O)[O-])CC1`, the inhibition on Autotaxin [1] amounted to 59.1%; on Autotaxin [2], 38%. Also, the IC50 at Autotaxin [3] came out at 8.2 µM.
For the compound `CCCCCCCCCCCCCC(=O)NC(CCC(=O)O)C(=O)O` (stereo not given), the values for the inhibition on Autotaxin [1] and at Autotaxin [2] were 54.1% and -6.9%, respectively. At Autotaxin [3], the 50% inhibitory concentration (IC50) is 6 µM.
For the compound `CC(=O)OC1(C(=O)COC(=O)c2ccco2)CC2CCC3C4C=CC(=O)CC4(C)CCC3C2(C)C1` (stereo not given), the inhibition at Autotaxin [1] fell in the range of 59.6 to 59.7%. Besides, at Autotaxin [3], the half-inhibitory concentration (IC50) was found to be 5.7 µM.
With `O=C(COc1ccc(F)cc1)N1CCN(c2ccc([N+](=O)[O-])cc2)CC1`, the inhibition on Autotaxin [1] turned out to be 65.4%. For the same compound, on Autotaxin [3], the IC50 is 6.4 µM.
Regarding `O=C(O)c1ccccc1N1CCN(C(=O)COc2ccc(F)cc2)CC1`, the inhibition at Autotaxin [1] was 11.5%; on Autotaxin [2], -7.2%.
As for `O=C(O)c1cccc(N2CCN(C(=O)COc3cccc(F)c3)CC2)c1`, the figures for the inhibition at Autotaxin [1] and on Autotaxin [2] were 55.2% and 30.2%, respectively. The IC50 at Autotaxin [3] was found to be 8.9 µM.
Take `CC(C)COc1cnc(SSc2ncc(OCC(C)C)cn2)nc1`: at Autotaxin [1], the inhibition stood at 20.6%.
Consider `O=C(O)c1ccc(N2CCN(C(=O)COc3cccc(F)c3)CC2)cc1`, for which the inhibition at Autotaxin [1] came out at 32.3%.
For `O=C(O)c1ccc(N2CCN(C(=O)COc3ccccc3C(F)(F)F)CC2)cc1`, the inhibition on Autotaxin [1] was 10.9%; at Autotaxin [2] it was -0.8%.
Take `O=C(O)c1ccccc1N1CCN(C(=O)COc2ccccc2Cl)CC1`: the inhibition at Autotaxin [1] was 12.1%; on Autotaxin [2], 1.7%.
As for `O=C(COc1cccc(C(F)(F)F)c1)N1CCN(c2ccc([N+](=O)[O-])cc2)CC1`, the inhibition is 63.3% at Autotaxin [1] and 4.1% on Autotaxin [2]. Further, on Autotaxin [3], the IC50 worked out at 4.9 µM.
Turning to `CCCCOCCCNc1cc(-c2cccc(C)c2)ncn1`, the inhibition on Autotaxin [1] was determined as 9.16%.
Turning to `Cc1c(Br)cc(C(=O)OCC(=O)c2ccccc2)c(C)c1C`, the inhibition on Autotaxin [1] turned out to be 6.54%.
Regarding `O=C1N=C(Nc2ccccc2)SC1Cc1ccc(-c2cccc(Br)c2)o1` (stereo not given), the inhibition at Autotaxin [1] is -0.74%.
